Where a SMILES comes first, the peptide text is derived from it. [ ]: non-standard residue; d: D form.
How the values were obtained:
Mu-type opioid receptor = Mu-type opioid receptor (Rattus norvegicus, UniProt P33535); assay: Inhibition of [3H]DAMGO binding to rat whole brain Opioid receptor mu
Procedure, shortened: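 Rat whole-brain (minus cerebellum) membranes (0.3 mg protein) were incubated with 0.7 nM [3H]DAMGO and peptide (1 nM to 10 µM) for 2 h at 25 °C. Buffer was 50 mM Tris-HCl pH 7.4, 5 mM MgCl2, with protease inhibitors. Nonspecific binding was defined with 10 µM BNTX. Bound ligand was separated by GF/C filtration. Mean ± SEM, ≥3 experiments.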

[1] = target: Delta-type opioid receptor (Rattus norvegicus) (UniProt P33533); assay: Inhibition of [3H]naltrindole binding to rat whole brain Opioid receptor delta at 1-10 uM
Chain of Delta-type opioid receptor (Rattus norvegicus) (P33533 whole entry): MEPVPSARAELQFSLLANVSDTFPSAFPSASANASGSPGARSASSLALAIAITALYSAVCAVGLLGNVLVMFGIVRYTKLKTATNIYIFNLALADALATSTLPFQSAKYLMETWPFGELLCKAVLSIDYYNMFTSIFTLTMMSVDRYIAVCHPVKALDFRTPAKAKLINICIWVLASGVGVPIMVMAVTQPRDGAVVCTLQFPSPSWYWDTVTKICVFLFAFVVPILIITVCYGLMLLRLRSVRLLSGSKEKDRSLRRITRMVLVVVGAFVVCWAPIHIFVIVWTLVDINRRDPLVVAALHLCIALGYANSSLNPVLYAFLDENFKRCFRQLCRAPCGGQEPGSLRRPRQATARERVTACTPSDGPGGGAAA
Procedure, shortened: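 Brain (minus cerebellum) membranes were labelled with [3H]naltrindole as the δ radioligand. […] Mean ± SEM, n experiments.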

Cavia porcellus [2] = organism: Cavia porcellus; assay: Inhibition of isolated guinea pig ileum contraction induced by electrical stimulation; assay type: functional
Procedure, shortened: (§1)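 Electrical field stimulation was applied after 30-40 min equilibration: train 100 ms, pulse width 1 ms, pulse interval 10 ms, supramaximal 20 V. Compounds were added cumulatively at 3-fold steps (0.1 nM to 1 µM), with parallel runs in 10 nM naloxone. Isotonic tension was recorded as % of control […]. Efficacy is the maximal inhibition; EC50 is the half-maximal concentration. Mean ± SEM, 4-6 experiments.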

Cavia porcellus [3] = organism: Cavia porcellus; assay: Efficacy against isolated guinea pig ileum contraction induced by electrical stimulation; assay type: functional; procedure, shortened: as §1

Chain of Mu-type opioid receptor (P33535 whole entry): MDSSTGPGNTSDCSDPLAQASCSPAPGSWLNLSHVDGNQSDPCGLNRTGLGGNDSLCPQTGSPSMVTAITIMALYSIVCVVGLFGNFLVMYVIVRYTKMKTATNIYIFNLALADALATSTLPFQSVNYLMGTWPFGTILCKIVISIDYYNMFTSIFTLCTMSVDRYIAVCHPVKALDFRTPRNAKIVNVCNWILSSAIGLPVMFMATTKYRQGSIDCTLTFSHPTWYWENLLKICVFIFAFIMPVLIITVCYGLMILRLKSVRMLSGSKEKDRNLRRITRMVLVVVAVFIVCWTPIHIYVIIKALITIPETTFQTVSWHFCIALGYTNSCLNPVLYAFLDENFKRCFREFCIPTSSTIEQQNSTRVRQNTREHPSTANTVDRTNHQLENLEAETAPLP

Structure (SMILES) | Ki (Mu-type opioid receptor) | inhibition [1] | EC50 (Cavia porcellus [2]) | Efficacy (Cavia porcellus [3])
NC(=O)[C@@H]1CSC([C@@H](Cc2ccccc2)NC(=O)[C@@H]2CCCN2C(=O)[C@@H](N)Cc2ccc(O)cc2)N1 (stereo partly drawn) | 290 nM | 42.2% | 36 nM | 71%
CN(C)C(=O)C(CCN1CCC(O)(c2ccc(Cl)cc2)CC1)(c1ccccc1)c1ccccc1 [LOPERAMIDE] | – | – | 489 nM | 11%
C[C@@H](NC(=O)[C@@H](N)Cc1ccc(O)cc1)C(=O)NCC(=O)N(C)[C@@H](Cc1ccccc1)C(=O)NCCO [DAMGO] | – | – | 36.2 nM | 61%
NC(=O)[C@@H]1CCCN1C(=O)[C@H](Cc1ccccc1)NC(=O)[C@@H]1CCCN1C(=O)[C@@H](N)Cc1ccc(O)cc1 (H-YPFP-NH2) [listing 1 of 2 here] | – | – | – | 65%
NC(=O)[C@@H]1CSC([C@H](Cc2c[nH]c3ccccc23)NC(=O)[C@@H]2CCCN2C(=O)[C@@H](N)Cc2ccc(O)cc2)N1 (stereo partly drawn) | 178 nM | 67.8% | 28 nM | 70%
NC(=O)[C@@H]1CCCN1C(=O)[C@H](Cc1ccccc1)NC(=O)[C@@H]1CSC([C@@H](N)Cc2ccc(O)cc2)N1 (stereo partly drawn) | – | 10.2% | – | 17%
NC(=O)[C@H]1CCCN1C(=O)[C@H](Cc1ccccc1)NC(=O)[C@@H]1CCCN1C(=O)[C@@H](N)Cc1ccc(O)cc1 (H-YPF[dP]-NH2) | – | 23.6% | – | –
CN1CC[C@]23c4c5ccc(O)c4O[C@H]2[C@@H](O)C=C[C@H]3[C@H]1C5 [MORPHINE] | – | – | – | 66%
NC(=O)[C@@H]1CSC([C@H](Cc2ccccc2)NC(=O)[C@@H]2CCCN2C(=O)[C@@H](N)Cc2ccc(O)cc2)N1 (stereo partly drawn) | 14.1 nM | 22.7% | 9.7 nM | 65%
NC(=O)[C@@H]1CCCN1C(=O)[C@H](Cc1ccccc1)NC(=O)[C@@H]1CCCN1C(=O)[C@@H](N)Cc1ccc(O)cc1 (H-YPFP-NH2) [listing 2 of 2 here] | 25.6 nM | – | 13 nM | –

Reference: ChEMBL document CHEMBL1143626, “Morphiceptin analogues containing a dipeptide mimetic structure: an investigation on the bioactive topology at the mu-receptor” (J Med Chem, 2005)
